About 75 (4%) of roughly 2,100 compounds were called active. This is one part of a sample in which actives are shown more often than they occur.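 Rule for the calls: active = calcium fluorescence trace judged by eye to show a response, as agonist, enhancer of the glutamate response, or inhibitor; inactive = trace judged by eye to show no response.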

In PubChem BioAssay AID623869 (Vanderbilt High Throughput Screening Facility, 2012) one finds outcome data, which are given here for 109 compounds.

Sequence of Metabotropic glutamate receptor 8 (Rattus norvegicus) (P70579 whole entry, looked up): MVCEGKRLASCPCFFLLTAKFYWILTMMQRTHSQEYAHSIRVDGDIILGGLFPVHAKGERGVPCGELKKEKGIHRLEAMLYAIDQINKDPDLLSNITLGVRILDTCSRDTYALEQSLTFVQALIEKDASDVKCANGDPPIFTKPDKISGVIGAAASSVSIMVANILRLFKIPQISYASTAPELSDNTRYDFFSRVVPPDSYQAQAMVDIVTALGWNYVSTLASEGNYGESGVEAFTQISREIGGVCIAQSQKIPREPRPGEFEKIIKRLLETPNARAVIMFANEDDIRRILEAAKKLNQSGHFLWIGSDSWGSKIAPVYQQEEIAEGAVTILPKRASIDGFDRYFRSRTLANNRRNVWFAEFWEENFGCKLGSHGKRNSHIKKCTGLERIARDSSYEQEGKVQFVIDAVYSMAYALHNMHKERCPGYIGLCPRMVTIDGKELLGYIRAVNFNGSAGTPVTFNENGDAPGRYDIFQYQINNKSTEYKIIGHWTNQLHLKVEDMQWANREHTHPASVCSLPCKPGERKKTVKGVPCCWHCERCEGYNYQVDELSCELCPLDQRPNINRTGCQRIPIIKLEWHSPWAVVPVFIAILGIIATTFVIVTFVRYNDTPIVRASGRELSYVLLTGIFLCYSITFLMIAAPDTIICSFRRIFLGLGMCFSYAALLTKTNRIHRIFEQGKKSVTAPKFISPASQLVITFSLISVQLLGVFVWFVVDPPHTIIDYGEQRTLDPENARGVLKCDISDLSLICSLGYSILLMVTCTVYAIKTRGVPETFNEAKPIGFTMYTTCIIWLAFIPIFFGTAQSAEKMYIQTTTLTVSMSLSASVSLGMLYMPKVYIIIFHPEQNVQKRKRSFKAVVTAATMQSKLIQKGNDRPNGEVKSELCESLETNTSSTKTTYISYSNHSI

The target of the assay is Metabotropic glutamate receptor 8 (Rattus norvegicus) (UniProt P70579). As to the kind of experiment: rat mGlu8 modulation via Gqi9 calcium signal, confirmation, counter-screen for GIRK activator project, cell-based, HEK293 rmGlu8, Gqi9 chimera, Fluo-4 calcium (AID 623869). Particulars: HEK293 rmGlu8/Gqi9 calcium flux, Fluo-4 fluorescence; glutamate at EC20 added after compound. In outline:
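System – HEK-293 cells stably expressing rat mGlu8, plus transient chimeric Gqi9 · Medium – HEPES-buffered HBSS, pH 7.4 · Also added – EC20 glutamate · Compound – one dose, 20 µM addition solution, 0.2% DMSO · Times – compound 4 min before glutamate, then 2 min recording · Measured by – Fluo-4 calcium fluorescence sampled at 1 Hz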
As to `FC(F)(F)c1cccc(N2CCN(C(=S)NC3CCCCC3)CC2)c1`, the outcome is “inactive; 0”. On to `CCSc1ccccc1C(=O)Nc1cccnc1`, for which the outcome is “inactive; 0”.

For `C=CCn1c(=S)[nH]c2ccc(Br)cc2c1=O`, the outcome was “inactive; 0”. `CCCCCC(=O)NC(=S)NNC(=O)c1ccc([N+](=O)[O-])cc1`: the outcome was “active; 1”. Regarding `Cc1sc2nc(C(C)C)nc(SCC(=O)N3c4ccccc4CC3C)c2c1C` (centres undefined), the outcome was “inactive; 0”. `CC(C)(C)C(=O)NC(=S)NNC(=O)c1sc2ccccc2c1Cl`: the outcome was “active; 1”. The result for `COC(=O)C(C)N(C(=O)c1cccc2ccccc12)c1c(C)cccc1C` (centres undefined) reads “inactive; 0”; that for `O=C(Nc1ccccc1)c1ccccc1NS(=O)(=O)c1ccc(Cl)s1`, “active; 1”.

Consider `CCCn1c(=O)c2ccccc2n2c(SCC(=O)N3CCc4ccccc4C3)nnc12`, for which the outcome is “inactive; 0”. For `Cc1ccccc1C(=O)NNC(=S)NC(=O)c1ccccc1`, the outcome was “active; 1”. As for `O=C(Nc1nncs1)c1ccccc1NS(=O)(=O)c1cccs1`, the outcome was “inactive; 0”. As to `CCn1c(SCC(N)=O)nc2sc3c(c2c1=O)CCCC3`, the outcome was “inactive; 0”. Turning to `COc1ccccc1C(=O)NC(=S)NNC(=O)c1sc2ccccc2c1Cl`, the outcome is “inactive; 3”. As for `Cc1sc2ncnc(SCc3ccco3)c2c1C`, the outcome is “inactive; 0”. For `Cc1ccc(-c2cc(-c3ccccc3)[nH]c(=S)c2C#N)cc1`, the outcome is “inactive; 0”. Turning to `O=C(NNC(=O)c1sccc1-n1cccc1)c1ccc(Cl)cc1`, the outcome was “inactive; 0”. For the compound `Cc1ccccc1NC(=S)NC(=O)c1cncc(Br)c1`, the outcome is “inactive; 0”. Then `CCCN(CCC)CCCNC(=O)c1cc2c(=O)n(C)c3ccccc3c2n1C`, with “inactive; 0”. Regarding `N#C/C(=C/C=C/c1ccccc1)C(=O)Nc1ccccc1`, the outcome was “inactive; 0”.

For `Cc1ccccc1C(=O)Nc1ccccc1C(=O)N/N=C\c1ccco1`, the outcome was “inactive; 0”. In the case of `COC(=O)c1cc(CSc2nc3ccc(C)cc3[nH]2)oc1C`, the outcome was “inactive; 0”. As to `CC(C)C1Cc2c(sc3[nH]c(=S)n(Cc4ccccc4)c(=O)c23)CO1` (centres undefined), the outcome was “inactive; 0”. Then `CCCN(CCC)C(=S)NC(=O)c1ccc(Cl)cc1Cl`, with “inactive; 0”; and `CC12CCC(C(=O)N(CSC(=S)N/N=C\c3ccccc3)C1=O)C2(C)C` (centres undefined), with “inactive; 0”; and `S=c1[nH]cnc2scc(-c3ccccc3)c12`, with “inactive; 0”. For the compound `O=C(NC(=S)N1CCCc2ccccc21)c1ccc(Cl)cc1`, the outcome was “inactive; 0”. For `COC(=O)CSc1nc2ncccc2[nH]1`, the outcome was “inactive; 0”. Turning to `COc1ccc(NC(=O)C(=O)NNC(=O)c2cccs2)cc1`, the outcome was “inactive; 0”.

Take `O=C1CN(C(=O)CSc2nc3cc(Cl)ccc3c(=O)n2Cc2ccccc2)c2ccccc2N1`: the outcome is “inactive; 0”.

For `COC(=O)c1ccccc1NC(=S)NC(=O)COc1ccccc1`, the outcome was “inactive; 0”. With `CCOC(=O)c1c2n(c3c(NCc4ccccc4)ncnc13)CCCC2`, the outcome was “inactive; 0”. In the case of `CCOC(=O)c1ccc(NC(=S)NC(=O)COc2ccccc2)cc1`, the outcome is “inactive; 0”. Consider `CCC(=O)n1nc(-c2cccnc2)nc1NCc1ccc(OC)cc1`, for which the outcome is “inactive; 0”.

Turning to `CCC1c2ccc(C)n2CCN1C(=O)Nc1ccccc1C(=O)OC` (centres undefined), the outcome is “active; 2”. On to `Cc1ccc(C)c(N=C2CCCN2Cc2ccccc2)c1C#N`, for which the outcome is “inactive; 0”. Then `Cc1ccc(NC(=S)c2nc3ccccc3[nH]2)cc1`, with “inactive; 0”; and `CCOc1ccc(-c2nnc(NC(=O)c3ccc(OCC(C)C)c(OC)c3)o2)cc1`, with “inactive; 0”; and `O=C1OCCC1Sc1nc2cc(Cl)ccc2n1Cc1ccccc1` (centres undefined), with “active; 2”. The result for `Cc1nc(SC2CCOC2=O)c2c(C)c(C)sc2n1` (centres undefined) reads “inactive; 0”; that for `Cc1onc(-c2ccccc2)c1C(=O)NNC(=S)NC(=O)c1ccc(Br)cc1`, “active; 1”; that for `O=C(NC(=S)N(CCCCO)C1CCCCC1)c1sc2ccccc2c1Cl`, “inactive; 0”. On to `Cc1ccc(C)c(OCC(=O)Nc2nc3ccc([N+](=O)[O-])cc3s2)c1C`, for which the outcome is “inactive; 0”. Regarding `O=S(=O)(c1ccc(-c2nnc(SCc3nnc(-c4ccccc4)o3)o2)cc1)N1CCCC1`, the outcome is “inactive; 0”.

Turning to `Cc1ccccc1NC(=S)NNC(=O)c1csc2c1CCC(C)C2` (centres undefined), the outcome is “inactive; 0”.

Take `CCc1nc(SCC(=O)N2CC(=O)Nc3ccccc32)c2c(C)c(C)sc2n1`: the outcome is “inactive; 0”.

For `COc1ccc(C(=O)NC(=S)N(Cc2ccccc2)Cc2ccccc2)cc1`, the outcome was “inactive; 0”.

Turning to `COC(=O)CSC1=NS(=O)(=O)c2ccccc21`, the outcome is “active; -1”. As to `Cc1ccc(-c2csc3ncnc(N4CCN(C(=O)c5ccccc5)CC4)c23)cc1`, the outcome was “inactive; 0”. The result for `CC(C)CNC(=S)NC(=O)c1ccccc1Cl` reads “inactive; 0”.

With `O=C(c1cc(-c2ccccc2)on1)N1CCCC1`, the outcome was “inactive; 0”. `COC(=O)c1ccccc1NC(=S)NC(=O)c1ccccc1`: the outcome is “inactive; 0”. Regarding `Cc1ccccc1C(=O)NNC(=O)C(=O)Nc1cccc(Cl)c1C`, the outcome was “inactive; 0”.

Regarding `Cc1ccc(C)c(NC(=S)NNC(=O)c2cc3c(s2)CCC(C)C3)c1` (centres undefined), the outcome is “inactive; 0”.

As for `Cc1ccccc1C(=O)NNC(=S)NC(=O)c1ccc(Cl)cc1Cl`, the outcome is “active; 1”. The result for `CCCN(CC1CC1)C(=S)Nc1ccc(Oc2ccccc2)cc1` reads “inactive; 0”.

For `c1csc(CCNc2ncnc3sc4c(c23)CCC4)c1`, the outcome is “inactive; 0”. Then `O=C(NC(=S)NNC(=O)c1cccs1)c1ccc(Br)o1`, with “active; 1”; and `CC1=NCCN1S(=O)(=O)c1cc(Cl)ccc1Cl`, with “inactive; 0”. With `COc1ccc(N2CCCn3c2nc2c3c(=O)n(Cc3ccccc3F)c(=O)n2C)c(OC)c1`, the outcome was “inactive; 0”.

For the compound `O=C1NC(=O)/C(=C\c2ccccc2Oc2ccc(F)c(F)c2)S1`, the outcome is “inactive; 0”.

Take `O=C(NC(=S)N1CCN(c2ccc(C(F)(F)F)cc2[N+](=O)[O-])CC1)c1cccs1`: the outcome is “inactive; 0”. As to `COC(=O)c1ccc(CSc2ccc3nnc(-c4ccccc4)n3n2)o1`, the outcome is “active; 2”. Then `CC(C)COn1c(=S)[nH]c2ccccc2c1=O`, with “inactive; 0”; and `Cc1cccc(N2C(=O)CS/C2=N\NC(=O)c2ccc(Cl)cc2)c1C`, with “active; 2”. `CCc1cc(C(=O)NNC(=S)Nc2cc(C)ccc2C)cs1`: the outcome is “inactive; 0”.

Regarding `Cc1ccc(C(=O)NNC(=S)NC(=O)c2ccc(Cl)cc2)cc1`, the outcome was “inactive; 4”. `O=C(C1CCN(S(=O)(=O)c2cccc3cccnc23)CC1)N1CC=C(c2ccccc2)CC1`: the outcome was “inactive; 0”. Then `C=CCN(CC=C)C(=S)NC(=O)/C=C/c1ccc(C)cc1`, with “inactive; 0”.

`O=C(NC(=S)Nc1ccccn1)c1ccco1`: the outcome is “inactive; 0”. The result for `O=C(N/N=C1/C(=O)c2cccc3cccc1c23)c1ccc(Cl)cc1` reads “inactive; 0”; that for `CCOc1ccc(-c2nc(-c3cccnc3)no2)cc1OCC`, “active; 2”. Take `Cc1ccccc1C(=O)NC(=S)Nc1ccc(Oc2ccc(Cl)cc2)cc1`: the outcome is “inactive; 4”. As to `O=C1c2ccccc2NC(c2ccc(-c3cccc(Cl)c3)o2)N1O` (centres undefined), the outcome is “inactive; 0”.

In the case of `O=c1c2cc(Cl)ccc2[nH]c(=S)n1Cc1ccco1`, the outcome was “inactive; 0”. Turning to `CC(Oc1ccc2ccccc2c1)C(=O)NNC(=S)NC(=O)c1ccco1` (centres undefined), the outcome is “inactive; 4”. `CCCn1c(=O)c2ccccc2n2c(SCc3nc4ccccc4s3)nnc12`: the outcome was “inactive; 0”.

Turning to `CCCCN(CCCC)C(=S)NC(=O)C(C)(C)C`, the outcome is “inactive; 0”. On to `O=C(NCc1ccccc1)c1ccc2c(=O)n(CCCN3CCCC3=O)c(=S)[nH]c2c1`, for which the outcome is “active; -1”.

With `Cc1ccc(OCC(=O)NNC(=O)C(=O)NC(C)(C)C)cc1`, the outcome is “inactive; 0”.

On to `c1cc2c(cc1C1=Nn3c(nnc3C3CCCCC3)SC1)OCO2`, for which the outcome is “inactive; 0”. Then `COc1ccc(CNc2nc(-c3cccnc3)nn2C(=O)c2ccco2)cc1`, with “active; 2”; and `O=C(NC(=S)Nc1nc2c(s1)CCCC2)c1ccccc1`, with “inactive; 0”; and `O=C(NC(=S)N1CCc2ccccc21)c1ccccc1Br`, with “inactive; 0”. Regarding `CCCOc1ccc(C(=O)NNC(=S)NC(=O)CC)cc1`, the outcome was “inactive; 0”. As for `O=C(Nc1nnc(-c2ccc3c(c2)CCCC3)o1)c1ccccc1`, the outcome is “inactive; 4”.

For `O=C1c2ccccc2NC(c2ccc(-c3ccc(Br)cc3)o2)N1O` (centres undefined), the outcome is “inactive; 0”. Regarding `O=C(NC(=S)N1CCN(c2ccc([N+](=O)[O-])cc2)CC1)c1ccc(F)cc1`, the outcome is “inactive; 0”. Then `Cc1cccc(C(=O)NC(=S)NNC(=O)c2ccc(Cl)cc2)c1`, with “active; 1”. As to `Cc1ccc(-c2cc(-c3n[nH]c(=S)o3)c3ccccc3n2)cc1`, the outcome is “inactive; 0”. For `CCCCOC(=O)c1ccc(NC(=S)NC(=O)c2c(Cl)cnn2CC)cc1`, the outcome was “inactive; 0”. Consider `Cc1ccc(N=C2CCCN2Cc2ccccc2)c(C#N)c1`, for which the outcome was “inactive; 0”. For the compound `Cc1ccccc1C(=O)NNC(=S)NC(=O)COc1ccccc1`, the outcome is “active; 1”. `CC(C)CNC(=S)Nc1ccc(Oc2ccccc2)cc1`: the outcome was “active; 2”. For `CCCc1nnc2n1N=C(c1ccc(OC)c(OC)c1)CS2`, the outcome was “active; 2”. For the compound `O=c1c2ccccc2[nH]c(=S)n1CCN1CCN(Cc2ccccc2)CC1`, the outcome was “inactive; 0”. As to `COc1ccc(-c2nnc3sc(C4CCCCC4)nn23)cc1OC`, the outcome is “active; 2”.

Regarding `Cc1cccc(NC(=S)NNC(=O)c2csc3c2CCCC3)c1`, the outcome is “inactive; 0”. Turning to `CCOC(=O)c1ccc(NC(=S)NC2CCCC2)cc1`, the outcome was “inactive; 4”. As for `COC(=O)c1ccc(-n2c(C)cc(C(=O)CSc3ccc(NC(C)=O)cc3)c2C)cc1`, the outcome was “active; 2”. Turning to `Cc1cccc(OCC(=O)Nc2ccccc2N2CCN(C(=O)C(C)C)CC2)c1C`, the outcome was “inactive; 0”.

Take `O=C1NC(=S)/C(=C\c2ccc(-c3ccccc3Cl)o2)S1`: the outcome was “inactive; 3”. Consider `O=C(N/N=C\c1ccc(Cl)s1)c1cccs1`, for which the outcome was “inactive; 0”. Consider `Oc1c(C=NCc2ccncc2)sc2ccccc12`, for which the outcome was “active; 2”.

For `O=C(c1cc2nc(-c3ccccc3)cc(-c3ccccc3)n2n1)N1CCN(C(=O)c2ccco2)CC1`, the outcome was “inactive; 0”. Regarding `FC(F)(F)c1cnc(NNC(=S)Nc2ccccc2Cl)c(Cl)c1`, the outcome was “active; 1”. Then `O=C(CNC(=S)NC(=O)c1cccs1)c1ccccc1`, with “inactive; 0”; and `COc1ccc(/C=N\NC(=S)SCN2C(=O)C3CCC(C)(C2=O)C3(C)C)cc1` (centres undefined), with “inactive; 0”; and `Cc1ccnc(NC(=S)NC(=O)c2cccs2)c1`, with “inactive; 0”. `FC(F)(F)c1cccc(NC(=S)NCc2ccccc2)c1`: the outcome is “inactive; 4”.
